{"source": "paper PMC6893110", "about": "(Molecular imaging and biology, 2020)", "key": {"MCF7 tumors": {"test_system": "MCF7 tumors", "assay": "Ex vivo biodistribution of [^124I]IPAG in MCF7 tumor-bearing mice", "parameters": "species or system athymic nude mice", "conditions": "n = 5", "how_it_was_run": "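Female athymic nude mice (6–8 wk) got s.c. 17β-estradiol pellets (0.75 mg) 72 h before s.c. forelimb implant of 1×10^7 MCF7 cells in 1:1 Matrigel/medium. Tumors were 100–300 mm³. Mice got 0.1% KI i.p. 1 h before i.v. tracer (20–30 μCi in 5% ethanol/0.9% saline) and were euthanised by CO₂ at 4, 24, 48 or 72 h. Organs were weighed and gamma-counted, with background and decay correction. Injected dose was taken from syringe activity before and after injection. Results are %ID/g, mean and SD.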"}, "MCF7 tumor xenografts": {"test_system": "MCF7 tumor xenografts", "assay": "PET imaging of [^124I]IPAG in MCF7 tumor-bearing mice", "assay_type": "in vivo, athymic nude mice", "how_it_was_run": "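Female athymic nude mice (n=5) carried estradiol-supported s.c. MCF7 xenografts on the right forelimb (100–300 mm³). They got 0.1% KI i.p. 1 h before i.v. tracer (200 μCi, 7.4 MBq, in 150 μL 0.5% ethanol/saline). Mice were anaesthetised with 2% isoflurane in air for 15 min and scanned by microPET at serial times up to 144 h post-injection. Images were read visually and tumor maximum pixel values recorded.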"}, "S1R [1]": {"target": "S1R (Homo sapiens, UniProt Q99720)", "sequence (Q99720 whole entry)": "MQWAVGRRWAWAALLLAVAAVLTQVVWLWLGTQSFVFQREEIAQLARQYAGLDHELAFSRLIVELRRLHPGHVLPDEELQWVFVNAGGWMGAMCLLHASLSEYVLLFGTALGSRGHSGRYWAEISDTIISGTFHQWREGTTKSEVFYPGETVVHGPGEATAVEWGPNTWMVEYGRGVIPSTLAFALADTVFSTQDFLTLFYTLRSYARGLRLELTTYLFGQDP", "assay_type": "binding"}, "MCF-7 tumor xenografts": {"test_system": "MCF-7 tumor xenografts", "assay": "In vivo tracer dilution", "parameters": "species or system athymic nude mice", "conditions": "for reduction of [^124I]IPAG tumor uptake: 100-fold excess of IPAG", "how_it_was_run": "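MCF7-xenografted athymic nude mice (estradiol-supplemented, 100–300 mm³ tumors) got KI i.p. 1 h before i.v. co-injection. […] Mice were euthanised at 24, 48 or 72 h and organs weighed and gamma-counted. %ID/g was decay- and background-corrected.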"}, "[2]": {"assay": "Solubility of IPAG in assay media", "assay_type": "physicochemical", "conditions": "in both cell media and PBS"}, "S1R [3]": {"target": "S1R", "conditions": "read-out: Kd for S1R; binding to S1R; no reference given; cited from earlier work"}, "LNCaP tumors": {"test_system": "LNCaP tumors", "assay": "PET imaging blocking study in LNCaP tumor-bearing mice", "assay_type": "in vivo, athymic nude mice", "conditions": "100-fold excess of cold IPAG co-injected with [^124I]IPAG", "how_it_was_run": "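LNCaP cells (5×10^6 in 1:1 Matrigel/medium) were grown s.c. on the hind limb of athymic nude mice for 3–5 weeks. Mice got 0.1% KI i.p. 1 h before i.v. tracer (200 μCi in 150 μL 0.5% ethanol/saline) co-injected with 100-fold excess unlabeled IPAG. Under 2% isoflurane, mice were imaged by microPET at 4, 24 and 72 h. %ID/g came from regions of interest drawn on the PET images.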"}}, "note": "pIC50, pKd: −log10 of the molar value.", "data": [{"smiles": "N=C(Nc1ccc([124I])cc1)NC1C2CC3CC(C2)CC1C3", "note": "(stereo not shown) [[^124I]IPAG, I-124 labeled 1-(4-iodophenyl)-3-(2-adamantyl)guanidine]", "values": [{"measurement": "%ID/g uptake in MCF7 tumors", "setting": "MCF7 tumors; 4 h post i.v. injection", "result": "1.53 ± 0.27", "unit": "%ID/g"}, {"measurement": "%ID/g uptake in MCF7 tumors", "setting": "MCF7 tumors; 24 h post i.v. injection", "result": "1.09 ± 0.24", "unit": "%ID/g"}, {"measurement": "%ID/g uptake in MCF7 tumors", "setting": "MCF7 tumors; 48 h post i.v. injection", "result": "0.94 ± 0.23", "unit": "%ID/g"}, {"measurement": "uptake at extended time post injection (PET imaging)", "setting": "MCF7 tumor xenografts; 144 h post injection", "result": "~ 0.17 % ID/g"}]}, {"smiles": "N=C(Nc1ccc(I)cc1)NC1C2CC3CC(C2)CC1C3", "note": "(stereo not shown) [IPAG, 1-(4-iodophenyl)-3-(2-adamantyl)guanidine]", "values": [{"measurement": "pIC50", "setting": "S1R [1]", "result": "7.85 to 8.33"}, {"measurement": "inhibitory constants in vitro", "setting": "S1R [1]; competition against radioiodinated IPAG, sigma-1", "result": "nanomolar"}, {"measurement": "reduction of [^124I]IPAG tumor uptake", "setting": "MCF-7 tumor xenografts; 24 h", "result": 81.14, "unit": "%"}, {"measurement": "reduction of [^124I]IPAG tumor uptake", "setting": "MCF-7 tumor xenografts; 48 h", "result": 88.74, "unit": "%"}, {"measurement": "solubility", "setting": "[2]", "result": "poor solubility"}, {"measurement": "pKd", "setting": "S1R [3]", "result": 8.05}, {"measurement": "clearance time from background organs", "setting": "MCF7 tumor xenografts; PET imaging, mice", "result": "around 24 h"}, {"measurement": "calculated %ID/g values (PET ROI) versus [^124I]IPAG alone", "setting": "LNCaP tumors", "result": "significantly lower"}]}, {"smiles": "O=C(CCCN1CCC(O)(c2ccc(Cl)cc2)CC1)c1ccc(F)cc1", "note": "[haloperidol]", "values": [{"measurement": "inhibition of [^124I]IPAG uptake in tumor", "setting": "MCF-7 tumor xenografts; 3.5-fold excess of haloperidol i.v. with tracer, 72 h p.i.", "result": "about 3 fold"}]}]}
